Experimental data taken from ChEMBL document CHEMBL4002632, “Development of gallic acid formazans as novel enoyl acyl carrier protein reductase inhibitors for the treatment of tuberculosis” (Bioorg Med Chem Lett, 2017).
≈ marks a conversion by molar mass, not a printed value. Calls of active or inactive are those of the source. No cut-off for these calls is given here.

Legend:
Format in all cases: functional
[1] = tested on: Mycobacterium tuberculosis; assay: Antimycobacterial activity against isoniazid/rifampicin/kanamycin/streptomycin-resistant Mycobacterium tuberculosis by microplate Alamar Blue assay
Method in brief: (§1)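 MIC against multidrug-resistant M. tuberculosis strains: HR, HRKS, HRKCpm, HRKSXMfxLev and HRS. Linezolid served as reference.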

[2] = tested on: Mycobacterium tuberculosis; assay: Antimycobacterial activity against isoniazid/rifampicin/streptomycin-resistant Mycobacterium tuberculosis by microplate Alamar Blue assay; method in brief: as §1
[3] = tested on: Mycobacterium tuberculosis; assay: Antimycobacterial activity against isoniazid/rifampicin/kanamycin/capreomycin-resistant Mycobacterium tuberculosis by microplate Alamar Blue assay; method in brief: as §1
[4] = tested on: Mycobacterium tuberculosis; assay: Antimycobacterial activity against isoniazid/rifampicin-resistant Mycobacterium tuberculosis by microplate Alamar Blue assay; method in brief: as §1
[5] = tested on: Mycobacterium tuberculosis; assay: Antimycobacterial activity against isoniazid/rifampicin/kanamycin/streptomycin/ofloxacin/moxifloxacin/levofloxacin-resistant Mycobacterium tuberculosis by microplate Alamar Blue assay; method in brief: as §1

| SMILES | MIC [1] | MIC [2] | MIC [3] | MIC [4] | MIC [5] |
| --- | --- | --- | --- | --- | --- |
| O=C(N/N=C(/N=N/c1ccccc1)c1ccccc1)c1cc(O)c(O)c(O)c1 | inactive | inactive | inactive | inactive | inactive |
| O=C(N/N=C(/N=N/c1ccccc1[N+](=O)[O-])c1ccccc1)c1cc(O)c(O)c(O)c1 | inactive | 14.8 µM (≈ 6.25 µg/mL) | inactive | 5.46 µM (≈ 2.3 µg/mL) | inactive |
| COc1ccc(/N=N/C(=N/NC(=O)c2cc(O)c(O)c(O)c2)c2ccccc2)cc1 | 2.92 µM (≈ 1.19 µg/mL) | 1.9 µM (≈ 0.772 µg/mL) | 7.62 µM (≈ 3.1 µg/mL) | 1.9 µM (≈ 0.772 µg/mL) | 10.6 µM (≈ 4.29 µg/mL) |
| Cc1ccccc1/N=N/C(=N/NC(=O)c1cc(O)c(O)c(O)c1)c1ccccc1 | 16 µM (≈ 6.25 µg/mL) | 5.89 µM (≈ 2.3 µg/mL) | inactive | 5.89 µM (≈ 2.3 µg/mL) | inactive |
| O=C(N/N=C(/N=N/c1ccc([N+](=O)[O-])cc1)c1ccccc1)c1cc(O)c(O)c(O)c1 | 22.3 µM (≈ 9.4 µg/mL) | 5.46 µM (≈ 2.3 µg/mL) | 14 µM (≈ 5.9 µg/mL) | 2.85 µM (≈ 1.2 µg/mL) | inactive |
| O=C(N/N=C(/N=N/c1ccccc1Cl)c1ccccc1)c1cc(O)c(O)c(O)c1 | inactive | 2.95 µM (≈ 1.21 µg/mL) | inactive | 2.9 µM (≈ 1.19 µg/mL) | inactive |
| CC(=O)NC[C@H]1CN(c2ccc(N3CCOCC3)c(F)c2)C(=O)O1 [LINEZOLID] | 2.78 µM (≈ 0.938 µg/mL) | 3.7 µM (≈ 1.25 µg/mL) | 1.86 µM (≈ 0.627 µg/mL) | 3.7 µM (≈ 1.25 µg/mL) | 1.86 µM (≈ 0.627 µg/mL) |
| O=C(N/N=C(/N=N/c1ccc(F)cc1)c1ccccc1)c1cc(O)c(O)c(O)c1 | 0.73 µM (≈ 0.288 µg/mL) | 0.96 µM (≈ 0.379 µg/mL) | 1.92 µM (≈ 0.757 µg/mL) | 0.49 µM (≈ 0.193 µg/mL) | inactive |
| COc1ccccc1/N=N/C(=N/NC(=O)c1cc(O)c(O)c(O)c1)c1ccccc1 | inactive | inactive | inactive | 23.9 µM (≈ 9.69 µg/mL) | inactive |
| O=C(N/N=C(/N=N/c1ccc(Cl)cc1Cl)c1ccccc1)c1cc(O)c(O)c(O)c1 | 5.16 µM (≈ 2.3 µg/mL) | 1.34 µM (≈ 0.597 µg/mL) | 7.43 µM (≈ 3.31 µg/mL) | 0.33 µM (≈ 0.147 µg/mL) | 11.4 µM (≈ 5.09 µg/mL) |
